Tests used:
[1] = Selectivity index, ratio of CC50 for human HuH7 cells to EC50 for cell culture derived HCV; parameters: species or system Huh-7
How it was run: (§1)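 Naïve Huh-7 cells in 384-well plates were given serially diluted compound, then infected with cell culture-derived HCV (HCVcc) at MOI 1. Live cells were analysed 72 h post-infection. EC50 came from 10-point dose-response in duplicate with quadruplicate measurements, or 5-point in duplicate for one series. CC50 came from automated per-well cell counts. SI = CC50/EC50.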

[2] = Cytotoxicity against human HuH7 cells; format: cell-based, Huh-7; how it was run: as §1
[3] = test system: Hepatitis C virus; test: Antiviral activity against cell culture derived HCV infected in human HuH7 cells assessed as inhibition of viral replication after 72 hrs; format: functional, organism-based, Hepacivirus hominis; details: Huh-7, 72 h; how it was run: as §1

Row | SMILES | EC50 [3] | Ratio CC50/EC50 [1] | CC50 [2]
1 | CCCN1CCC(CNCc2cn(-c3ccc([N+](=O)[O-])cc3)nc2-c2ccc(OC(F)(F)F)cc2)CC1 | 0.6 µM | 30 | 18 µM
2 | CN1CCN(CCNCc2cn(-c3ccc(F)cc3F)nc2-c2ccccc2Cl)CC1 | 3.3 µM | >6.1 | > 20 µM
3 | CCN(CC)CCCNCc1cn(-c2ccc(F)cc2F)nc1-c1ccccc1C | 4.3 µM | >4.6 | > 20 µM
4 | Cc1ccccc1-c1nn(-c2ccccc2Cl)cc1CNCCN1CCN(C)CC1 | 3.8 µM | >5.3 | > 20 µM
5 | Cc1ccccc1-c1nn(-c2ccc(F)cc2F)cc1CN1CCC(N2CCCCC2)CC1 | 7.5 µM | >2.7 | > 20 µM
6 | Cc1ccccc1-c1nn(C(C)C)cc1CNCCN1CCN(C)CC1 | > 20 µM |  | > 20 µM
7 | Cc1ccccc1-c1nn(-c2cc(F)ccc2F)cc1CNCCN1CCN(C)CC1 | 2.5 µM | >8 | > 20 µM
8 | Cc1ccccc1-c1nn(-c2ccc(F)cc2F)cc1CN1CCN(C(C)C)CC1 | > 20 µM |  | > 20 µM
9 | COCCN1CCC(CNCc2cn(-c3ccc(F)cc3F)nc2-c2ccccc2C)CC1 | 3 µM | >6.7 | > 20 µM
10 | Cc1ccccc1-c1nn(-c2ccc(F)cc2F)cc1CNCCN1CCCCC1 | 20 µM | >1 | > 20 µM
11 | Cc1ccccc1-c1nn(-c2ccc(F)cc2F)cc1CNCc1ccncc1 | > 20 µM |  | > 20 µM
12 | CN1CCN(CCNCc2cn(-c3ccc(F)cc3F)nc2Cc2ccccc2)CC1 | 16 µM | >1.3 | > 20 µM
13 | CCCCCNCc1cn(-c2ccc(F)cc2F)nc1-c1ccccc1C | 18 µM | 1 | 17 µM
14 | Cc1ccccc1-c1nn(Cc2ccc(F)cc2)cc1CNCCN1CCN(C)CC1 | 10 µM | >2 | > 20 µM
15 | Cc1c(CNCCN2CCN(C)CC2)c(-c2ccccc2)nn1-c1ccc(F)cc1 | 8.5 µM |  | > 20 µM
16 | CN1CCN(CCNC(=O)c2cn(-c3ccc(F)cc3F)nc2-c2ccccc2Cl)CC1 | > 20 µM |  | > 20 µM
17 | Cc1ccccc1-c1nn(-c2ccc(F)cc2F)cc1CNCCN(C)C | > 20 µM |  | > 20 µM

Further lines, with some results ahead:

Row | EC50 [3] | SMILES | Ratio CC50/EC50 [1] | CC50 [2]
18 | 0.9 µM | Cc1ccccc1-c1nn(-c2ccc(OC(F)(F)F)cc2)cc1CNCCN1CCN(C)CC1 | 19 | 17 µM
19 | 1.2 µM | Cc1ccccc1-c1nn(-c2ccc(Br)cc2)cc1CNCCN1CCN(C)CC1 | 8 | 9.6 µM
20 | 0.46 µM | Cc1ccccc1-c1nn(-c2ccc(C(F)(F)F)cc2)cc1CNCCN1CCN(C)CC1 | 24 | 11 µM
21 | 3.7 µM | Cc1ccccc1-c1nn(-c2ccc(F)cc2)cc1CNCCN1CCN(C)CC1 | >5.4 | > 20 µM
22 | 0.44 µM | CN1CCN(CCNCc2cn(-c3ccc(C(F)(F)F)cc3)nc2-c2ccc(OC(F)(F)F)cc2)CC1 | 6.9 | 3 µM
23 | 0.38 µM | CN1CCN(CCCNCc2cn(-c3ccc(C(F)(F)F)cc3)nc2-c2ccc(C(F)(F)F)cc2)CC1 | 5.3 | 2 µM
24 | 0.33 µM | CCCN1CCC(CNCc2cn(-c3ccc(C(F)(F)F)cc3)nc2-c2ccc(C(F)(F)F)cc2)CC1 | 3.6 | 1.2 µM
25 | 0.75 µM | CN1CCN(CCCNCc2cn(-c3ccc(C(F)(F)F)cc3)nc2-c2ccc(OC(F)(F)F)cc2)CC1 | 3.1 | 2.3 µM
26 | 0.91 µM | Cc1ccccc1-c1nn(-c2cccc(C(F)(F)F)c2)cc1CNCCN1CCN(C)CC1 | 20 | 18 µM
27 | 0.29 µM | CN1CCN(CCNCc2cn(-c3ccc([N+](=O)[O-])cc3)nc2-c2ccc(Cl)cc2)CC1 | 17 | 5 µM
28 | 0.41 µM | CCCN1CCC(CNCc2cn(-c3ccc(C(F)(F)F)cc3)nc2-c2ccc(OC(F)(F)F)cc2)CC1 | 5.3 | 2.2 µM
29 | 0.4 µM | CN1CCN(CCNCc2cn(-c3ccc([N+](=O)[O-])cc3)nc2-c2ccc(OC(F)(F)F)cc2)CC1 | 11 | 4.4 µM
30 | 0.11 µM | CN1CCN(CCNCc2cn(-c3ccc([N+](=O)[O-])cc3)nc2-c2ccc(C(F)(F)F)cc2)CC1 | 29 | 3.2 µM
31 | 0.13 µM | CN1CCN(CCCNCc2cn(-c3ccc([N+](=O)[O-])cc3)nc2-c2ccc(Cl)cc2)CC1 | 28 | 3.7 µM
32 | 1.6 µM | CN1CCN(CCNCc2cn(-c3ccc(F)cc3F)nc2-c2ccccc2)CC1 | >13 | > 20 µM
33 | 0.36 µM | CN1CCN(CCCNCc2cn(-c3ccc(C(F)(F)F)cc3)nc2-c2ccc(Cl)cc2)CC1 | 6.9 | 2.5 µM

From ChEMBL document CHEMBL2439964, “Identification of a series of 1,3,4-trisubstituted pyrazoles as novel hepatitis C virus entry inhibitors” (Bioorg Med Chem Lett, 2013)
